The source made the active and inactive calls. No cut-off for these calls is given here. Peptide text beside a SMILES is read from it. * marks the point of attachment. Cbz = O=C(OCc1ccccc1)*
Legend:
Homo sapiens [1] = species on record: Homo sapiens; assay: Inhibition of proteasome in human MDA-MB-231 cells assessed as increase in CHOP protein levels at 5 uM after 8 hrs by Western blot analysis; format: cell-based
Outline: (§1)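 Cells treated for 8 h in DMEM with 10% FBS, with DMSO negative control, CB-5083 (1.0 μM) positive control and MG132 (5.0 μM) comparator. Lysed by sonication in SDS sample buffer and run on 4–20% SDS-PAGE. Immunoblotted with anti-XBP1s, ATF4, CHOP (1:1000) and β-actin loading control, then HRP secondaries (1:3000) and chemiluminescence.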

[2] = target: Transitional endoplasmic reticulum ATPase (Homo sapiens) (UniProt P55072); assay: Inhibition of p97 in human MDA-MB-231 cells assessed as UPR activation by measuring increase in CHOP protein levels up to 20 uM after 8 hrs by Western blot analysis; format: cell-based
Sequence of Transitional endoplasmic reticulum ATPase (Homo sapiens) (P55072 2-806 limits assumed): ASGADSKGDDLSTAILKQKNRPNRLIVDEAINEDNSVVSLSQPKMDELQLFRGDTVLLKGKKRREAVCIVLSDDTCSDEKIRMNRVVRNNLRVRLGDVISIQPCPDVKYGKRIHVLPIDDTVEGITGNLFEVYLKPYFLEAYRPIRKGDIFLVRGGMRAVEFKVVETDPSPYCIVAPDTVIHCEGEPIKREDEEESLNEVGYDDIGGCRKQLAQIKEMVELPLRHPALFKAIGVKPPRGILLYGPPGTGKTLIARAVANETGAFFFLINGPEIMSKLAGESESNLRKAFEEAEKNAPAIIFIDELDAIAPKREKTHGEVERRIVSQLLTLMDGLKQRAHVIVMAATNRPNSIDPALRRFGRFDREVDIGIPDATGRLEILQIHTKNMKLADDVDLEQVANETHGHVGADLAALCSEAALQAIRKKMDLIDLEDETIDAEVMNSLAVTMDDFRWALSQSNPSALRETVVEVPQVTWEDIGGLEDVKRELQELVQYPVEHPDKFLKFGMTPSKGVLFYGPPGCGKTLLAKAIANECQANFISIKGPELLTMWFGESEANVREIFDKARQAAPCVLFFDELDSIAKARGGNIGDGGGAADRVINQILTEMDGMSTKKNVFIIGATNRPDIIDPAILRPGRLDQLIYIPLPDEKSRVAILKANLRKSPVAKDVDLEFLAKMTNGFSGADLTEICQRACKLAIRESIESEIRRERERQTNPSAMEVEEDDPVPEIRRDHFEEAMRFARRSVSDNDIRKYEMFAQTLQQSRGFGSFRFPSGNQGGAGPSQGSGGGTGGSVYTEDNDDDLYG
Outline: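 MDA-MB-231 cells were treated for 8 h in DMEM with 10% FBS, then harvested in SDS sample buffer, sonicated and cleared. Lysates were run on 4–20% SDS-PAGE and transferred to nitrocellulose. Blots were blocked in 5% milk and probed for CHOP, XBP1s and ATF4 (1:1000), with β-actin as loading control. Detection was by chemiluminescence. DMSO served as negative control, with CB-5083 (1.0 μM) and MG132 (5.0 μM) as comparators.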

Fibroblast [3] = assay: Induction of heat-shock response in mouse fibroblasts harboring reporter construct encoding enhanced green fluorescent protein at 5 uM after overnight incubation by fluorescence assay; format: functional, cell-based
Outline: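 Stably transfected reporter fibroblasts (EGFP driven by a minimal consensus heat-shock element) were seeded at 20 000 cells/well and left to attach overnight. Serial 2-fold dilutions of compound were added in triplicate, with DMSO vehicle (≤0.1%) as the negative control. After overnight incubation the cells were rinsed and read in PBS at Ex 485/Em 525 nm. Mean fluorescence ± SD was expressed relative to DMSO.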

PC-3M = assay: Cytotoxicity against human PC3M cells after 72 hrs by resazurin/AlamarBlue dye-based fluorescence assay; format: functional, cell-based
Outline: (§2)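 Serial dilutions of compound or DMSO vehicle added to triplicate wells in RPMI-1640 with 10% FBS, 72 h at 37 °C. Resazurin (AlamarBlue) dye then added at 1:10 dilution, 4 h more at 37 °C, fluorescence read at Ex/Em 560/590. Mean fluorescence per well compared with DMSO-treated wells as relative viable cell number; doxorubicin positive control.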

MCF7 = assay: Cytotoxicity against human MCF7 cells after 72 hrs by resazurin/AlamarBlue dye-based fluorescence assay; format: functional, cell-based; conditions: MCF7, 72 h; outline: as §2
SF-268 = assay: Cytotoxicity against human SF268 cells after 72 hrs by resazurin/AlamarBlue dye-based fluorescence assay; format: functional, cell-based; conditions: SF-268, 72 h; outline: as §2
MDA-MB-231 = assay: Cytotoxicity against human MDA-MB-231 cells after 72 hrs by resazurin/AlamarBlue dye-based fluorescence assay; format: functional, cell-based; conditions: MDA-MB-231, 72 h; outline: as §2
NCI-H460 = assay: Cytotoxicity against human NCI-H460 cells after 72 hrs by resazurin/AlamarBlue dye-based fluorescence assay; format: functional, cell-based; conditions: NCI-H460, 72 h; outline: as §2
Homo sapiens [4] = species on record: Homo sapiens; assay: Inhibition of proteasome in human MDA-MB-231 cells assessed as increase in CHOP protein levels up to 20 uM after 8 hrs by Western blot analysis; format: cell-based; outline: as §1
Homo sapiens [5] = species on record: Homo sapiens; assay: Inhibition of proteasome in human MDA-MB-231 cells assessed as UPR activation by measuring increase in ATF4 protein levels up to 20 uM after 8 hrs by Western blot analysis; format: cell-based; outline: as §1
Fibroblast [6] = assay: Induction of heat-shock response in mouse fibroblasts harboring reporter construct encoding enhanced green fluorescent protein at 1.25 to 5 uM after overnight incubation by fluorescence assay; format: functional, cell-based
Outline: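 Reporter fibroblasts carry EGFP driven by a minimal consensus heat-shock element. Seeded at 20 000 cells/well and attached overnight. Serial 2-fold dilutions added in triplicate, with DMSO (≤0.1%) as negative control and monocillin I as positive control. Incubated overnight, rinsed with PBS, fluorescence read at 485/525 nm. Reported as mean ± SD of triplicates, also as a percentage of the DMSO control; three independent experiments.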

Homo sapiens [7] = species on record: Homo sapiens; assay: Inhibition of proteasome in human MDA-MB-231 cells assessed as increase in XBP1 protein levels up to 20 uM after 8 hrs by Western blot analysis; format: cell-based; outline: as §1

CC(C)C[C@@H](C=O)NC(=O)[C@H](CC(C)C)NC(=O)[C@H](CC(C)C)NC(=O)OCc1ccccc1 (Cbz-Leu-Leu-Leu-aldehyde)
inhibition (Homo sapiens [1]): Active

C[C@H]1CCC/C=C/C(=O)c2c(O)c(Cl)c(O)c(Cl)c2CC(=O)O1
inhibition [2]: Active | Activity (Fibroblast [3]): Active

C[C@H]1CCC/C=C/C(=O)c2c(cc(O)c(Cl)c2O)CC(=O)O1
IC50 (PC-3M): 1.71 µM | IC50 (MCF7): 1.99 µM | IC50 (SF-268): 1.41 µM | IC50 (MDA-MB-231): 2.95 µM | IC50 (NCI-H460): 1.45 µM | Activity (Fibroblast [3]): Active

C[C@H]1CCC/C=C/C(=O)c2c(O)cc(O)cc2CC(=O)O1 [DEHYDROCURVULARIN]
IC50 (PC-3M): 4.51 µM | IC50 (SF-268): 4.73 µM | IC50 (MDA-MB-231): > 5 µM | inhibition (Homo sapiens [4]): Active | inhibition (Homo sapiens [5]): Active | Activity (Fibroblast [6]): Active | IC50 (NCI-H460): 3.57 µM | inhibition (Homo sapiens [7]): Active

COc1cccc2c1C(=O)c1c(O)c3c(c(O)c1C2=O)C[C@@](O)(C(=O)CO)C[C@@H]3O[C@H]1C[C@H](N)[C@H](O)[C@H](C)O1 [DOXORUBICIN]
IC50 (PC-3M): 0.24 µM
